Source: PubChem BioAssay
MEKK3 PB1 HTS: raises or lowers MEK5 binding to the human MEKK3 PB1 domain; Q99759; bead-based flow cytometry, Alexa488-MEK5 binding to MEKK3; actives lie on both sides; 0 = blocked by unlabeled MEK5, 100 = vehicle; binding response (% of control), % at 10 µM; 290,000 tested, 1.4% active; AID 1529;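 active means binding response more than 3 SD above or below the average of its plate-row segment, actives on both sides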;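 further: Alexa488 bead fluorescence after subtracting the streptavidin-only scavenger bead signal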
Target sequence (Q99759 whole entry, looked up, the tested form may be a part): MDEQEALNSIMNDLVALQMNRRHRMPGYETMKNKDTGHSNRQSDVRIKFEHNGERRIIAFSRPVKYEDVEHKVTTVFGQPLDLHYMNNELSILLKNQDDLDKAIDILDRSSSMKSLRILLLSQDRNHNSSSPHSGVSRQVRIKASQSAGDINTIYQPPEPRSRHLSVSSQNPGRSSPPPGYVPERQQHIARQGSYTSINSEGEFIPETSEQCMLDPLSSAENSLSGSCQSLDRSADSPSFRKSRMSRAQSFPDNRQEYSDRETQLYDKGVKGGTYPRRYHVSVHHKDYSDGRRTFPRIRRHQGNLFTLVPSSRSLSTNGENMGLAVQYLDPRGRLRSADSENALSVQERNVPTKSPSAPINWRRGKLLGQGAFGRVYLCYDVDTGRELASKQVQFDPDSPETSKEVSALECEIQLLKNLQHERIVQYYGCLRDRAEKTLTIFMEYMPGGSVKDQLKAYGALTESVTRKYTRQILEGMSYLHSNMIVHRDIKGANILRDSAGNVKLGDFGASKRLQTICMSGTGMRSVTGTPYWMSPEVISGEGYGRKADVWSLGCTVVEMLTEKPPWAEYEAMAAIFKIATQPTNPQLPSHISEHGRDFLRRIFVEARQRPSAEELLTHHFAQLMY
MEKK2 mut-MEK5: signal of MEK5 binding to mutant human MEKK2 PB1 domain; bead flow cytometry, Alexa488-MEK5 binding to MEKK2 mutant; percent response, % at 10 µM; 290,000 tested, 0.35% active; AID 1530; in the data active means percent response above about 24%, passing the limit was not always enough
MEKK2 WT-MEK5: raises or lowers MEK5 binding to wildtype human MEKK2 PB1 domain. 290,000 tested, 1.1% active. Q9Y2U5. bead flow cytometry, Alexa488-MEK5 binding to MEKK2 WT; actives lie on both sides. AID 1531. binding response (% of control), % at 10 µM; in the data active means binding response below about 67% or above about 130%
Hep lipid drop: hepatic lipid droplet formation modulation; 240,000 tested, 0.4% active; inhibition, % at 6.5 µM; AML12 mouse hepatocytes, oleate lipid droplets, BODIPY imaging;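 active means lipid droplet intensity inhibited by at least 50%, with more than 500 cells counted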
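Technique: fluorescence imaging, 20x objective, two fields per well / Assay system: AML12 hepatocytes (mouse) / Measure: % inhibition of lipid droplet signal / Doses: 6.5 µM single-point dosing / Incubation: overnight exposure / Reagent: 100 µM oleic acid challenge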
MEKK2wt confirm: raises or lowers MEK5 binding to wildtype human MEKK2, retest; shares compounds with MEKK3 PB1 HTS; bead flow cytometry, Alexa488-MEK5 binding to MEKK2 WT; actives lie on both sides; binding response (% of control), % at 10 µM; 5,900 tested, 2.4% active; AID 1892; in the data active means binding response below about 16% or above about 210%; inactive means in between
MEKK2mut-MEK5: signal of MEK5 binding to mutant human MEKK2, retest; shares compounds with MEKK3 PB1 HTS; bead flow cytometry, Alexa488-MEK5 binding to MEKK2 mutant; percent response, % at 10 µM; 5,900 tested, 2% active; AID 1893; in the data active means percent response mostly above about 71%, no sharp cut-off; inactive means mostly below about 38%;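 further: higher means compound restores mutant binding toward wildtype level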
MEKK3-MEK5 inh: confirmation of inhibitors of MEK5 binding to human MEKK3. shares compounds with MEKK3 PB1 HTS. bead flow cytometry, Alexa488-MEK5 binding to MEKK3; active compounds read low. binding response (% of control), % at 10 µM. 5,900 tested, 1.8% active;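 active means binding response below 72% of control, or above a set upper limit, though filed actives all read lower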;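 further: 100% = DMSO only wells and 0% = binding blocked by excess unlabeled MEK5; lower values mean stronger disruption of MEK5 binding to MEKK3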
* hit, by the source's call; · = not tested or not shown; [ ] = dose if it differs, or a comment. Only some compounds are listed: those with a hit (about 2.6% of all), similar ones and a draw of the others.

SMILES	MEKK3 PB1 HTS	MEKK2 mut-MEK5	MEKK2 WT-MEK5	Hep lipid drop	MEKK2wt confirm	MEKK2mut-MEK5	MEKK3-MEK5 inh
CCn1c(SCC(=O)N/N=C/C(C)=C/c2ccco2)nnc1-c1ccccc1	104	2	99	·	·	·	·
O=C(CSC1CC(=O)N(c2ccc(C(=O)O)cc2)C1=O)Nc1ccc(Cl)cc1 (configuration not stated)	109	0	103	10	·	·	·
Cc1ccc2cccc(S(=O)(=O)NC3CCS(=O)(=O)C3)c2n1 (configuration not stated)	2.0*[inhibitor]	-26	-1.0*[inhibitor]	-1	107	9	110
O=C1c2ccccc2C(=O)C12OC2c1cccc2ccccc12 (configuration not stated)	157*	1	107	7	103	2	103
O=C(Nc1nccs1)C1CCN(S(=O)(=O)c2ccccc2)CC1	104	1	104	22	·	·	·
O=C(/C=C/c1cccc([N+](=O)[O-])c1)NCCSCc1ccc(Cl)cc1Cl	130*	1	113	-20	121	5	101
COc1cc(O)c(C(CCN2CCCC2)c2ccc(N(C)C)cc2)c(OC)c1 (configuration not stated)	119	8	153*	-2	129	37	106
CC1(C)Cc2c(sc3nc(=S)[nH]c(N)c23)CO1	108	2	105	1	·	·	·
COc1cc(NS(=O)(=O)c2ccc(N/C=C\C(=O)c3ccc(F)cc3)cc2)nc(OC)n1	101	-1	96	12	·	·	·
Cc1ccc(/C=N/Nc2cc(C)nc(NCc3ccccc3)n2)cc1	108	63*	199*	-20	150	25	104
CCn1c(SCC(=O)O)nnc1-c1ccccc1OC	105	-2	102	2	·	·	·
Cc1ccnc(Nc2nc(-c3ccc(O)cc3O)cs2)c1	107	3	110	18	·	·	·
Cc1csc2c(=O)sc(NC(=O)c3ccc(F)cc3)nc12	107	4	105	-18	·	·	·
CCOc1ccccc1NC(=O)N1CCc2ccccc2C1	98	5	99	-2	·	·	·
Cc1c(-c2ccc(Cl)cc2)[n+](=O)c2c(n1[O-])CCCC2	104	-1	102	-6	·	·	·
O=C(CSc1nc2ccccc2[nH]1)N1c2ccccc2Sc2ccccc21	105	0	102	7	·	·	·
CC(C)CNC(=O)NC(=O)COC(=O)c1cccc(NS(=O)(=O)c2ccc(F)c(F)c2)c1	134*	1	109	-1	104	7	101
CCCP(=O)(CCC)CCP(=O)(c1ccccc1)c1ccccc1	63*[inhibitor]	0	96	1	97	-4	94
Cc1c(C(=O)C(=O)N2c3ccc(F)cc3CCC2C)c2ccccc2n1C (configuration not stated)	141*	1	108	-60	97	-4	104
CC1(CCc2ccc3c(c2)OCO3)NCCc2c1[nH]c1ccccc21 (configuration not stated)	107	25*	139	-3	131	14	105
COc1ccccc1CNC(=O)CN(c1cccc([N+](=O)[O-])c1)S(C)(=O)=O	1.0*[inhibitor]	-22	-2.0*[inhibitor]	-12	96	-11	97
COc1cc(C(=O)NCCC(=O)NCCN2CCCCCC2)cc(OC)c1OC	111	24	143*	-6	133	16	104
CC(C)CC(=O)NC(=S)Nc1nc(-c2ccccc2)cs1	108	-2	104	-12	·	·	·
Cc1ccc2[nH]c(=O)c(CN(Cc3cccs3)C(=S)NCc3ccco3)cc2c1	130*	1	100	-1	96	-5	100
O=C(O)CCS(=O)(=O)Cc1ccccc1F	2.0*[inhibitor]	-46	2.0*[inhibitor]	·	108	5	105
